Experimental data reported in ChEMBL document CHEMBL1151746, “Antitumor agents 6. Synthesis, structure-activity relationships, and biological evaluation of spiro[imidazolidine-4,3'-thieno[2,3-g]quinoline]-tetraones and spiro[thieno[2,3-g]quinoline-3,5'-[1,2,4]triazinane]-tetraones with potent antiproliferative activity” (J Med Chem, 2008).
Activity calls are given as the source filed them. The calls are words filed in the database; no cut-off is given here.

How the values were obtained:
MT4 = assay: Antiproliferative activity against human MT4 cells after 96 hrs by MTT assay; type: functional, cell-based; settings: Homo sapiens, MT4, 96 h
Outline: (§1)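 Exponentially growing cells in RPMI 1640 with 10% FCS were resuspended at 1 × 10⁵ cells/mL in RPMI containing serial dilutions of compound (DMSO solution at 200 µM, diluted in medium). After 96 h at 37 °C, viability was read by MTT. Growth was taken as % of untreated controls, which grew at least three rounds. IC50 came from linear regression, as the mean of three independent determinations.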

HT-29 = assay: Antiproliferative activity against human HT-29 cells after 96 hrs by MTT assay; type: functional, cell-based; settings: Homo sapiens, HT-29, 96 h
Outline: (§2)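 Solid-tumor cells in their specific media with 10% FCS were seeded at 5 × 10⁴ cells/mL and left to adhere 16 h. Serially diluted compound was then added (DMSO solution at 200 µM, diluted in medium). MTT viability was read 4 days later. IC50 came from linear regression against untreated controls, which grew at least three rounds, as the mean of three independent determinations.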

CCRF-CEM = assay: Antiproliferative activity against human CCRF-CEM cells after 96 hrs by MTT assay; type: functional, cell-based; outline: as §1
CCRF-SB = assay: Antiproliferative activity against human CCRF-SB cells after 96 hrs by MTT assay; type: functional, cell-based; outline: as §1
MCF7 = assay: Antiproliferative activity against human MCF7 cells after 96 hrs by MTT assay; type: functional, cell-based; settings: MCF7, 96 h; outline: as §2
HeLa = assay: Antiproliferative activity against human HeLa cells after 96 hrs by MTT assay; type: functional, cell-based; outline: as §2
ACHN = assay: Antiproliferative activity against human ACHN cells after 96 hrs by MTT assay; type: functional, cell-based; outline: as §2
SF-268 = assay: Antiproliferative activity against human SF-268 cells after 96 hrs by MTT assay; type: functional, cell-based; settings: SF-268, 96 h; outline: as §2
XF498 = assay: Antiproliferative activity against human XF498 cells after 96 hrs by MTT assay; type: functional, cell-based; settings: XF498, 96 h; outline: as §2
MRC5 = assay: Antiproliferative activity against human MRC5 cells after 96 hrs by MTT assay; type: cell-based; settings: MRC5, 96 h; outline: as §1
[1] = molecular target: T1, DNA topoisomerase 1 (Homo sapiens) (UniProt P11387); assay: Inhibition of DNA topoisomerase 1-mediated supercoiled pBR322 DNA relaxation at 5 to 10 uM by agarose gel electrophoresis
T1 sequence (whole entry): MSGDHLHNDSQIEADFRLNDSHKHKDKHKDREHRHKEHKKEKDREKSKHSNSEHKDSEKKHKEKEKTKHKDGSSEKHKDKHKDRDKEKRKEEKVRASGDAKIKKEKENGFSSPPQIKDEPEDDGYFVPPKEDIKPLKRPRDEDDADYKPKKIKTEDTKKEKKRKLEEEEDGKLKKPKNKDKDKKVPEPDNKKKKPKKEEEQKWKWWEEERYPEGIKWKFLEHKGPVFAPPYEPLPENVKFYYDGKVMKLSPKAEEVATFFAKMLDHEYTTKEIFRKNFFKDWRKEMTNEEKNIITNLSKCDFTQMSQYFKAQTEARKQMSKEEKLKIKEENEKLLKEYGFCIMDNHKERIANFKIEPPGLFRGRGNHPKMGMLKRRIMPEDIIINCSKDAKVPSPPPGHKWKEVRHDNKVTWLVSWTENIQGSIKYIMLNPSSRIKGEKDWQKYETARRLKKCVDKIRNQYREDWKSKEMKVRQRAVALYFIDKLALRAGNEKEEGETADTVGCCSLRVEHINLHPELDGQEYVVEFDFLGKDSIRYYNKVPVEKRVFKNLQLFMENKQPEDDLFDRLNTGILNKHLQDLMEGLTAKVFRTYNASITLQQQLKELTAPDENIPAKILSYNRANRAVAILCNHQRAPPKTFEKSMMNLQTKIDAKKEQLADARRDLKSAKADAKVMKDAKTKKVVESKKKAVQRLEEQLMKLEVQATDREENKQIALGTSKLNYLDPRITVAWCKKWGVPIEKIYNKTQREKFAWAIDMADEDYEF

[2] = molecular target: DNA topoisomerase 2-alpha (Homo sapiens) (UniProt P11388); assay: Inhibition of DNA topoisomerase 2-mediated negatively supercoiled pBR322 relaxation
[3] = molecular target: T1, DNA topoisomerase 1 (Homo sapiens); assay: Inhibition of DNA topoisomerase 1-mediated supercoiled pBR322 DNA relaxation at 25 uM by agarose gel electrophoresis
[4] = molecular target: T2, DNA ligase (Enterobacteria phage T4) (UniProt P00970); assay: Inhibition of T4 DNA ligase by DNA unwinding assay; settings: Tequatrovirus T4
T2 sequence (whole entry): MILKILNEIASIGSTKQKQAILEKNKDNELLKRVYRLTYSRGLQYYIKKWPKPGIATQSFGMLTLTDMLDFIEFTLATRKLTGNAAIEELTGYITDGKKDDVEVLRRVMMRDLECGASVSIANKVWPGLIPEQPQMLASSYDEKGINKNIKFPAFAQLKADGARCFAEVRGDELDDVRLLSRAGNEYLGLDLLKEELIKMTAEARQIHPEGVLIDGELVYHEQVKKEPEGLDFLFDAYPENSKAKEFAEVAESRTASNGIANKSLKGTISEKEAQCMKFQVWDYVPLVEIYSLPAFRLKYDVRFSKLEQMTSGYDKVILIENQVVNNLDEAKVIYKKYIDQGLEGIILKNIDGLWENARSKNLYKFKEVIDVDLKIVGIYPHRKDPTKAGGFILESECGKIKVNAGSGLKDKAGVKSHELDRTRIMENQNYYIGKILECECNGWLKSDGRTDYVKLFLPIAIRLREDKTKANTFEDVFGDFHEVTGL
Outline: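 EcoRI-linearized pBR322 (0.1 µg) in 30 mM Tris-HCl pH 7.8, 10 mM MgCl2, 10 mM DTT and 0.5 mM ATP was equilibrated with compound 30 min at 20 °C. Excess T4 DNA ligase was then added for 30 min at 20 °C, and reactions were stopped at 55 °C. After phenol extraction, products were resolved on 1% agarose gels.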

[5] = molecular target: T1, DNA topoisomerase 1 (Homo sapiens); assay: Inhibition of DNA topoisomerase 1-mediated supercoiled pBR322 DNA relaxation at 5 uM by agarose gel electrophoresis

Sequence of DNA topoisomerase 2-alpha (Homo sapiens) (P11388 whole entry): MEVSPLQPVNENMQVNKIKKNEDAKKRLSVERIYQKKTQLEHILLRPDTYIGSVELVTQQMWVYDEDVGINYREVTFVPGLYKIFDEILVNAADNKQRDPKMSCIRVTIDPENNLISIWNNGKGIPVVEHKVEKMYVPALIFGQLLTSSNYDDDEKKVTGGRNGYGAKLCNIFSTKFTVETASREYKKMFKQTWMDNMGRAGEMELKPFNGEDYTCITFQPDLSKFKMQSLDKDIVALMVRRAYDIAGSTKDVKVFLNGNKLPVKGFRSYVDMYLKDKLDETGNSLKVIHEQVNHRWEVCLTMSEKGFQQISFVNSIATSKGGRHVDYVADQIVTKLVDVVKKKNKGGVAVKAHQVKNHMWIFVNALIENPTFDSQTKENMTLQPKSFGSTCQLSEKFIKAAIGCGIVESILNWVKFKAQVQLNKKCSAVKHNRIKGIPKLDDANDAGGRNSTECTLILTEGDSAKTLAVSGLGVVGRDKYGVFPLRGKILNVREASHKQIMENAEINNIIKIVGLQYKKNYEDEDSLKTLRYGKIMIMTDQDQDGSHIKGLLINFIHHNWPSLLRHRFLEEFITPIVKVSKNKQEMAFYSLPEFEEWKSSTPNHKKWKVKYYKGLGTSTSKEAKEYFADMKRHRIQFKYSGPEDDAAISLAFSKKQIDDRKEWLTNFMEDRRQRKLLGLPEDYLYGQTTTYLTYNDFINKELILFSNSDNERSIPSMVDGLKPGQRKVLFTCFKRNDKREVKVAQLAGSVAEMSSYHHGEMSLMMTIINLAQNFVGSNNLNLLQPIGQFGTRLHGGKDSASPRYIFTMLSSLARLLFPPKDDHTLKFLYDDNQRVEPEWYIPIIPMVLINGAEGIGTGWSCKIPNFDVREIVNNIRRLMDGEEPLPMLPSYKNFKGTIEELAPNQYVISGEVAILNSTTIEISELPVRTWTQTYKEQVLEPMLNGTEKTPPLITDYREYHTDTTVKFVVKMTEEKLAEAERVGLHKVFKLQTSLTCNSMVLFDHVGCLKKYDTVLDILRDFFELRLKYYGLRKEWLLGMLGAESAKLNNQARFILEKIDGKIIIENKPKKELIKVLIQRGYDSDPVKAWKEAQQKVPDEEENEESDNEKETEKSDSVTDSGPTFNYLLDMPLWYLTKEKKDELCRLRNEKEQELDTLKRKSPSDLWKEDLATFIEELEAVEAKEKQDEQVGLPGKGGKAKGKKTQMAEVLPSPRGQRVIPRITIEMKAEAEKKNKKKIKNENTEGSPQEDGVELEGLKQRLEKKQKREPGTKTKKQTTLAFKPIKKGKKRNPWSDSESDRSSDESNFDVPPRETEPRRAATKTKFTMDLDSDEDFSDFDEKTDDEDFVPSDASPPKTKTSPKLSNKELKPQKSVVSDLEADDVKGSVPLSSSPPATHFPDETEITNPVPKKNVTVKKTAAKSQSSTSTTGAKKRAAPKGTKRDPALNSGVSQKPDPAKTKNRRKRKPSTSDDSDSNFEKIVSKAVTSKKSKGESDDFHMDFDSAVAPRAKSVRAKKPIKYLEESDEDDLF

Row | SMILES | IC50 (MT4) [nM] | IC50 (HT-29) [nM] | IC50 (CCRF-CEM) [nM] | IC50 (CCRF-SB) [nM] | IC50 (MCF7) [nM] | IC50 (HeLa) [nM] | IC50 (ACHN) [nM] | IC50 (SF-268) [nM] | IC50 (XF498) [nM] | IC50 (MRC5) [nM] | Activity [1] | Activity [2] | Activity [3] | Activity [4] | Activity [5]
1 | CCCc1ccc(N2C(=O)NC3(CSC4=C3C(=O)c3ncccc3C4=O)C2=O)cc1 (racemic) | 1 | 1 | 1 | 2 | 2 | 5 | 1 | 300 | 450 | 850 | inactive | Dose-dependent effect | – | – | –
2 | CN(C)c1ccc(N2C(=O)NC3(CSC4=C3C(=O)c3ncccc3C4=O)C2=O)cc1 (racemic) | 15 | 20 | 1 | 1 | 10 | 10 | 90 | 950 | 800 | 1000 | – | Dose-dependent effect | – | – | –
3 | COc1cccc2c1C(=O)c1c(O)c3c(c(O)c1C2=O)C[C@@](O)(C(=O)CO)C[C@@H]3O[C@H]1C[C@H](N)[C@H](O)[C@H](C)O1 [DOXORUBICIN] | 3 | 2 | 20 | – | – | – | – | 200 | 160 | 300 | – | – | Active | Active | Active
